Several values for one entry are separate records, joined by “and”; a condition that tells them apart may be missing. Equal entries are not always repeated. Where two headings read alike, the source gives them in different places.
Assays:
[1] = aqueous solution; cited from earlier work
Mn-hArgI = molecular target: T1, Mn-hArgI (Homo sapiens, UniProt P05089); experiment: Inhibition of Mn-hArgI by L-Orn and L-Leu; type: biochemical
T1 sequence (P05089 1-322): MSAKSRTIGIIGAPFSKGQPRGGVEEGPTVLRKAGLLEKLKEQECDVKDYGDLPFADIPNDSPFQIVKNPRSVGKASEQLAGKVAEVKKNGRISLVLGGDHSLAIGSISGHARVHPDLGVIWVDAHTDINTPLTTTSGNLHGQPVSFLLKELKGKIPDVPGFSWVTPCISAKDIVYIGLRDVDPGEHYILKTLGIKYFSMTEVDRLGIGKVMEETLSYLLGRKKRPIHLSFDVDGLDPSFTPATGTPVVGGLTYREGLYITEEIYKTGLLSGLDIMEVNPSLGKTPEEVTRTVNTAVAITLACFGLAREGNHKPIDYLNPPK

Co-hArgI = molecular target: T2, Co-hArgI (Homo sapiens, UniProt P05089); experiment: Inhibition of Co-hArgI by L-Orn and L-Leu; type: biochemical
T2 sequence (P05089 1-322): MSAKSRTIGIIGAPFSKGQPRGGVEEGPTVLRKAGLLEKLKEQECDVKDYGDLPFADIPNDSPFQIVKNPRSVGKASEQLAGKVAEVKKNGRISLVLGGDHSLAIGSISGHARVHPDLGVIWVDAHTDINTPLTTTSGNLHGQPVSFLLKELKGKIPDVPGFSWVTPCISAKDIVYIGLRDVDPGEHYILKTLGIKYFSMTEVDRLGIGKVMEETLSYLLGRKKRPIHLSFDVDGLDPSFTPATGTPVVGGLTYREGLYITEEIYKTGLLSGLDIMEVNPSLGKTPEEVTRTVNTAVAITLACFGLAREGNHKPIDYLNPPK

hArgII = conditions: cited from earlier work
rat Arginase I = rat Arginase I at pH 9.0; cited from earlier work
[2] = cited from earlier work
[3] = Serum stability in pooled human serum; type: in vitro ADME; conditions: 1 μM enzyme, 37 °C
Method in brief: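 Purified His-tagged hArgI (E. coli BL21, IMAC, metal-loaded with 10 mM CoCl2 or MnSO4, 15 min at 50–55 °C) added at 1 µM to pooled human serum at 37 °C. Aliquots taken at time points and tested in triplicate for hydrolysis of 1 mM L-Arg. Rate versus time fitted to a single exponential or a biphasic decay model to give t1/2.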

melanoma cell line A375 = conditions: for IC50: A375 melanoma cells, MTT
[4] = pH rate dependence of manganese and cobalt arginase; type: biochemical; conditions: for apparent pKa of kcat vs pH (one-pKa model) / apparent pKa of 1/KM vs pH, lower pKa / apparent pKa of 1/KM vs pH, upper pKa: 37 °C; for apparent pKa of kcat vs pH (one-pKa model): Co-hArgI value tentative; for apparent pKa of 1/KM vs pH, lower pKa / apparent pKa of 1/KM vs pH, upper pKa: bell shaped curve; for ascending limb pKa of kcat/KM vs pH (fit) / descending limb pKa of kcat/KM vs pH (fit): two pKa Henderson-Hasselbach model
Method in brief: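 Mn- or Co-substituted enzyme assayed at 37 °C, at least in triplicate, in 100 mM buffers: acetate (pH 5–5.5), MES (6–6.5), HEPES (7–7.8), Tris (8–9), Capso (9–10.5). L-Arg ranged 30 µM–80 mM depending on pH. Michaelis–Menten fits gave kcat and KM. kcat/KM versus pH fitted to a Henderson–Hasselbalch form for ascending and descending pKa, with Segel correction. Log kcat and 1/KM plotted versus pH.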

[5] = Steady-state kinetics of L-Arg hydrolysis by purified hArgI; type: biochemical; conditions: for kcat: hydrolysis of L-Arg, 100 mM Hepes buffer; for Fold change KM L-Arg: pH 7.4 vs pH 8.5; for Km: read-out: KM L-Arg
Method in brief: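 His6-TEV-tagged human ArgI expressed in E. coli BL21 and IMAC-purified. Loaded with 10 mM CoCl2 or MnSO4 (15 min, 50–55 °C), then exchanged into 100 mM HEPES/10% glycerol, pH 7.4. Concentration taken from A280 in 6 M guanidinium. Enzyme-started reactions quenched with 12 N HCl after 30 s. Urea derivatised with DAMO/thiosemicarbazide/Fe3+ (COLDER) by 15 min boiling, read at A530 with L-Arg blanks. At least triplicate; Michaelis–Menten fit.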

[6] = system: hepatocellular carcinoma cell line, Hep3b; experiment: In vitro cytotoxicity; type: cell-based, human
[7] = Kinetics of deactivation in HEPES buffer with added Co^2+; type: physicochemical; conditions: 100 mM HEPES, pH 7.4, 37 °C, in the presence of 500 μM Co^2+
[8] = Thermal denaturation by circular dichroism; type: physicochemical; conditions: 100 mM phosphate buffer, pH 7.4, θ222
Method in brief: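 Co-substituted enzyme at 6 µM in 100 mM phosphate, pH 7.4. Molar ellipticity at 222 nm monitored from 25 to 90 °C. Fraction denatured calculated as the ratio to the ellipticity of fully unfolded protein. Data fitted to a modified logistic equation for the transition midpoint.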

[9] = rat enzyme; cited from earlier work

NC(N)=NCCN1CCNCCNCCNCC1.[Zn+2]
apparent pKa of guanidinium deprotonation [1]: 5.9

CC(C)C[C@H](N)C(=O)O [L-Leu, L-Leucine]
Ki (Mn-hArgI; Ki L-Leu, pH 7.4): 390 ± 40 µM
Ki (Mn-hArgI; Ki L-Leu, pH 8.5): 640 ± 40 µM
Fold change Ki L-Leu (Mn-hArgI; pH 7.4 vs pH 8.5): (1.6) fold
Ki (Co-hArgI; Ki L-Leu, pH 7.4): 480 ± 50 µM
Ki (Co-hArgI; Ki L-Leu, pH 8.5): 1300 µM
Fold change Ki L-Leu (Co-hArgI; pH 7.4 vs pH 8.5): (2.7) fold
Ki (hArgII): 1000 ± 100 µM

NCCCC[C@H](N)C(=O)O [L-Lys]
Ki (rat Arginase I): 900 µM

NCCC[C@H](N)C(=O)O [L-Orn, L-Ornithine]
Ki (Mn-hArgI; read-out: Ki L-Orn, pH 7.4): 2400 µM
Ki (Mn-hArgI; read-out: Ki L-Orn, pH 8.5): 530 ± 60 µM
Ki (Co-hArgI; read-out: Ki L-Orn, pH 7.4): 76 ± 16 µM
Ki (Co-hArgI; read-out: Ki L-Orn, pH 8.5): 50 ± 7 µM
Ki (Co-hArgI; read-out: Ki L-Orn, pH 8.5, 37 °C): 64 ± 9 µM

B1: metallo-β-lactamase from B. cereus: metallo-β-lactamase from B. cereus with Mn^2+ or Co^2+ cofactor (protein, UniProt P04190 31-257, looked up)
Metallo-beta-lactamase type 2: SQKVEKTVIKNETGTISISQLNKNVWVHTELGSFNGEAVPSNGLVLNTSKGLVLVDSSWDDKLTKELIEMVEKKFQKRVTDVIITHAHADRIGGIKTLKERGIKAHSTALTAELAKKNGYEEPLGDLQTVTNLKFGNMKVETFYPGKGHTEDNIVVWLPQYNILVGGCLVKSTSAKDLGNVADAYVNEWSTSIENVLKRYRNINAVVPGHGEVGDKGLLLHTLDLLK
modifications: Mn2+ or Co2+ cofactor
pKa ([2]; Co^2+ as the cofactor): 6.9
pKa ([2]; with Mn^2+): 8.4

B2: Mn-hArgI: recombinant human Arginase I with the native di-nuclear Mn^2+ cofactor (protein, UniProt P05089 1-322, looked up)
Arginase-1: MSAKSRTIGIIGAPFSKGQPRGGVEEGPTVLRKAGLLEKLKEQECDVKDYGDLPFADIPNDSPFQIVKNPRSVGKASEQLAGKVAEVKKNGRISLVLGGDHSLAIGSISGHARVHPDLGVIWVDAHTDINTPLTTTSGNLHGQPVSFLLKELKGKIPDVPGFSWVTPCISAKDIVYIGLRDVDPGEHYILKTLGIKYFSMTEVDRLGIGKVMEETLSYLLGRKKRPIHLSFDVDGLDPSFTPATGTPVVGGLTYREGLYITEEIYKTGLLSGLDIMEVNPSLGKTPEEVTRTVNTAVAITLACFGLAREGNHKPIDYLNPPK
modifications: Mn2+ cofactor
t½ of activity (single exponential loss) [3]: 4.8 ± 0.8 h
IC50 (melanoma cell line A375): 0.0041 ± 0.0001 µM
apparent pKa of kcat vs pH (one-pKa model) [4]: 8.1 ± 0.05
apparent pKa of 1/KM vs pH, lower pKa [4]: 7.1 ± 0.1 and 7.1
apparent pKa of 1/KM vs pH, upper pKa [4]: 10.7 ± 0.3 and 10.7
fold increase of rate (kcat) with pH ([4]; over the pH range studied (log slope = 0.5)): more than 30 fold
log kcat slope ([4]; pH 6 to pH 8.5): 0.5
ascending limb pKa of kcat/KM vs pH (fit) [4]: 8.4 ± 0.1
descending limb pKa of kcat/KM vs pH (fit) [4]: 11.0 ± 0.1
kcat ([5]; pH 7.4, 37 °C): 300 ± 12 s⁻¹ and 300 s⁻¹
Fold change KM L-Arg [5]: (1. 4) fold
Km ([5]; pH 7.4, 37 °C, listed as Mn-ArgI): 2330 µM
Km ([5]; pH 8.5): 1600 µM

B3: Co-hArgI: Co^2+ substituted human Arginase I, recombinant, His6-tagged, expressed in E. coli (protein, UniProt P05089 1-322, looked up)
Arginase-1: MSAKSRTIGIIGAPFSKGQPRGGVEEGPTVLRKAGLLEKLKEQECDVKDYGDLPFADIPNDSPFQIVKNPRSVGKASEQLAGKVAEVKKNGRISLVLGGDHSLAIGSISGHARVHPDLGVIWVDAHTDINTPLTTTSGNLHGQPVSFLLKELKGKIPDVPGFSWVTPCISAKDIVYIGLRDVDPGEHYILKTLGIKYFSMTEVDRLGIGKVMEETLSYLLGRKKRPIHLSFDVDGLDPSFTPATGTPVVGGLTYREGLYITEEIYKTGLLSGLDIMEVNPSLGKTPEEVTRTVNTAVAITLACFGLAREGNHKPIDYLNPPK
modifications: Co2+ substituted; His6 tag
fold increase in cytotoxicity vs Mn-hArgI (melanoma cell line A375): ~ 13 fold
IC50 (melanoma cell line A375): 0.00032 ± 6e-05 µM
apparent pKa of kcat vs pH (one-pKa model) [4]: 5.2 ± 0.1
apparent pKa of 1/KM vs pH, lower pKa [4]: 7.2 ± 0.1
apparent pKa of 1/KM vs pH, upper pKa [4]: 9.7 ± 0.1 and 9.7
log kcat slope ([4]; pH 5 - 6): 0.43
log kcat slope ([4]; pH 6 – 10.5): ~ 0.03 and 0.03
ascending limb pKa of kcat/KM vs pH (fit) [4]: 7.4 ± 0.1
descending limb pKa of kcat/KM vs pH (fit) [4]: 10.0 ± 0.1
fold lower IC50 than Mn-hArgI ([6]; Hep3b): 15 fold
fold lower IC50 value ([6]; human hepatocellular carcinoma and melanoma cell lines): 12-15 fold
t½ of activity (monophasic sigmoidal loss) [7]: 45 ± 2 h
TM (mid-point temperature for unfolding) [8]: 74 °C
kcat ([5]; pH 7.4, 37 °C): 240 ± 14 s⁻¹ and 240 s⁻¹
Fold change KM L-Arg [5]: (1.4) fold
Km ([5]; pH 7.4, 37 °C): 190 ± 40 µM
Km ([5]; pH 8.5): 140 ± 10 µM

B4: rat Mn-ArgI: rat Arginase I with Mn^2+, literature comparator (protein, UniProt P07824 1-323, looked up)
Arginase-1: MSSKPKPIEIIGAPFSKGQPRGGVEKGPAALRKAGLVEKLKETEYNVRDHGDLAFVDVPNDSPFQIVKNPRSVGKANEQLAAVVAETQKNGTISVVLGGDHSMAIGSISGHARVHPDLCVIWVDAHTDINTPLTTSSGNLHGQPVAFLLKELKGKFPDVPGFSWVTPCISAKDIVYIGLRDVDPGEHYIIKTLGIKYFSMTEVDKLGIGKVMEETFSYLLGRKKRPIHLSFDVDGLDPVFTPATGTPVVGGLSYREGLYITEEIYKTGLLSGLDIMEVNPTLGKTPEEVTRTVNTAVALTLSCFGTKREGNHKPETDYLKPPK
modifications: Mn2+ cofactor
TM [9]: 75 °C

B5: bovine carboxypeptidase A: bovine carboxypeptidase A with Mn^2+ or Co^2+ as cofactor (protein, UniProt P00730 111-419, looked up)
Carboxypeptidase A1: ARSTNTFNYATYHTLDEIYDFMDLLVAEHPQLVSKLQIGRSYEGRPIYVLKFSTGGSNRPAIWIDLGIHSREWITQATGVWFAKKFTEDYGQDPSFTAILDSMDIFLEIVTNPDGFAFTHSQNRLWRKTRSVTSSSLCVGVDANRNWDAGFGKAGASSSPCSETYHGKYANSEVEVKSIVDFVKDHGNFKAFLSIHSYSQLLLYPYGYTTQSIPDKTELNQVAKSAVEALKSLYGTSYKYGSIITTIYQASGGSIDWSYNQGIKYSFTFELRDTGRYGFLLPASQIIPTAQETWLGVLTIMEHTLNNLY
modifications: Mn2+ or Co2+ cofactor
acidic limb kinetic pKa ([2]; Co^2+ substitution): 5.3
acidic limb kinetic pKa ([2]; Mn^2+ as a cofactor): 6.4

Source: paper PMC2842482 (ACS chemical biology, 2010)
